Data as given in ChEMBL document CHEMBL1140795, “Antimicrobial activities of the bromophenols from the red alga Odonthalia corymbifera and some synthetic derivatives” (2008).
Values after ≈ are worked out from the molar mass of the structure shown.

Assays:
Candida albicans = assay: Antifungal activity against Candida albicans ATCC 10231 after 48 to 72 hrs; format: functional
Outline: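 C. albicans ATCC 10231 was grown 48 h at 28 °C in YPD broth (1% yeast extract, 2% peptone, 2% dextrose), centrifuged and washed twice with sterile water. Compounds were dissolved in DMSO and serially diluted twofold in potato dextrose broth. Wells received broth containing about 10³ cells/ml and were incubated 48–72 h at 28 °C. The MIC was recorded.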

Escherichia coli = assay: Antibacterial activity against Escherichia coli ATCC 25922 after 24 hrs; format: functional; conditions: ATCC 25922, 24 h
Outline: (§1)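 Bacteria were grown overnight in LB broth at 37 °C, harvested by centrifugation and washed twice with sterile water. Test compounds were dissolved as DMSO stocks and serially diluted twofold in Standard method broth. Wells received broth containing about 10⁵ cfu/ml of bacteria and were incubated 24 h at 37 °C. The MIC was recorded.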

Salmonella typhimurium = assay: Antibacterial activity against Salmonella Typhimurium ATCC 14028 after 24 hrs; format: functional, Salmonella enterica subsp. enterica serovar Typhimurium; conditions: Salmonella enterica, ATCC 14028, 24 h; outline: as §1
Bacillus subtilis = assay: Antibacterial activity against Bacillus subtilis ATCC 6633 after 24 hrs; format: functional; conditions: ATCC 6633, 24 h; outline: as §1
Micrococcus luteus = assay: Antibacterial activity against Micrococcus luteus IFC 12708 after 24 hrs; format: functional; outline: as §1
Trichophyton benhamiae = assay: Antifungal activity against Trichophyton mentagrophytes IFO 40996 after 48 to 72 hrs; format: functional, Arthroderma benhamiae
Outline: (§2)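 Filamentous fungi were grown on potato dextrose agar for 2 weeks at 28 °C. Spores were washed three times in sterile water and resuspended at 10⁵ spores/ml. Compounds were dissolved in DMSO and serially diluted twofold in potato dextrose broth. Wells received broth containing about 10⁴ cells/ml and were incubated 48–72 h at 28 °C. The MIC was recorded.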

Trichophyton rubrum = assay: Antifungal activity against Trichophyton rubrum IFO 9185 after 48 to 72 hrs; format: functional; outline: as §2
Aspergillus fumigatus = assay: Antifungal activity against Aspergillus fumigatus HIC6094 after 48 to 72 hrs; format: functional; outline: as §2
Staphylococcus aureus = assay: Antibacterial activity against Staphylococcus aureus ATCC 6538p after 24 hrs; format: functional; outline: as §1
Proteus vulgaris = assay: Antibacterial activity against Proteus vulgaris ATCC 3851 after 24 hrs; format: functional; conditions: ATCC 3851, 24 h; outline: as §1

Row | Compound | MIC (Candida albicans) | MIC (Escherichia coli) | MIC (Salmonella typhimurium) | MIC (Bacillus subtilis) | MIC (Micrococcus luteus) | MIC (Trichophyton benhamiae) | MIC (Trichophyton rubrum) | MIC (Aspergillus fumigatus) | MIC (Staphylococcus aureus) | MIC (Proteus vulgaris)
1 | COCc1cc(O)c(O)c(Br)c1Cc1cc(O)c(O)c(Br)c1Br | 25 µg/mL (≈ 48.7 µM) | > 100 µg/mL | 25 µg/mL (≈ 48.7 µM) | 25 µg/mL (≈ 48.7 µM) | 25 µg/mL (≈ 48.7 µM) | 25 µg/mL (≈ 48.7 µM) | 25 µg/mL (≈ 48.7 µM) | 25 µg/mL (≈ 48.7 µM) | 25 µg/mL (≈ 48.7 µM) | 25 µg/mL (≈ 48.7 µM)
2 | OCc1cc(O)c(O)cc1Cc1ccc(O)c(O)c1 | > 100 µg/mL | > 100 µg/mL | > 100 µg/mL | > 100 µg/mL | > 100 µg/mL | > 100 µg/mL | > 100 µg/mL | > 100 µg/mL | > 100 µg/mL | > 100 µg/mL
3 | Oc1c(Br)cc(Cc2cc(Br)c(O)c(Br)c2O)c(O)c1Br | > 100 µg/mL | > 100 µg/mL | > 100 µg/mL | > 100 µg/mL | > 100 µg/mL | > 100 µg/mL | > 100 µg/mL | > 100 µg/mL | > 100 µg/mL | > 100 µg/mL
4 | Oc1ccc(Br)cc1Cc1cc(Br)ccc1O | > 100 µg/mL | > 100 µg/mL | 3.12 µg/mL (≈ 8.71 µM) | 3.12 µg/mL (≈ 8.71 µM) | 1.56 µg/mL (≈ 4.36 µM) | > 100 µg/mL | > 100 µg/mL | > 100 µg/mL | 3.12 µg/mL (≈ 8.71 µM) | 3.12 µg/mL (≈ 8.71 µM)
5 | Oc1c(Br)cc(Br)cc1Cc1cc(Br)cc(Br)c1O | > 100 µg/mL | > 100 µg/mL | 3.12 µg/mL (≈ 6.05 µM) | 1.56 µg/mL (≈ 3.02 µM) | 1.56 µg/mL (≈ 3.02 µM) | > 100 µg/mL | > 100 µg/mL | > 100 µg/mL | 1.56 µg/mL (≈ 3.02 µM) | 1.56 µg/mL (≈ 3.02 µM)
6 | Oc1ccc(Cc2ccc(O)c(Br)c2)cc1Br | > 100 µg/mL | > 100 µg/mL | 25 µg/mL (≈ 69.8 µM) | 12.5 µg/mL (≈ 34.9 µM) | 12.5 µg/mL (≈ 34.9 µM) | > 100 µg/mL | > 100 µg/mL | > 100 µg/mL | 25 µg/mL (≈ 69.8 µM) | 25 µg/mL (≈ 69.8 µM)
7 | Oc1cc(Cc2cc(O)c(O)c(Br)c2Br)c(Br)c(Br)c1O | 1.56 µg/mL (≈ 2.85 µM) | > 100 µg/mL | 50 µg/mL (≈ 91.3 µM) | 25 µg/mL (≈ 45.6 µM) | 25 µg/mL (≈ 45.6 µM) | 1.56 µg/mL (≈ 2.85 µM) | 1.56 µg/mL (≈ 2.85 µM) | 0.78 µg/mL (≈ 1.42 µM) | 25 µg/mL (≈ 45.6 µM) | 50 µg/mL (≈ 91.3 µM)
8 | Oc1ccc(Cc2ccc(O)c(O)c2)cc1O | > 100 µg/mL | > 100 µg/mL | > 100 µg/mL | > 100 µg/mL | > 100 µg/mL | > 100 µg/mL | > 100 µg/mL | > 100 µg/mL | > 100 µg/mL | > 100 µg/mL
9 | OCc1cc(O)c(O)c(Br)c1Cc1cc(O)c(O)c(Br)c1Br | 100 µg/mL (≈ 200 µM) | > 100 µg/mL | 100 µg/mL (≈ 200 µM) | 100 µg/mL (≈ 200 µM) | 50 µg/mL (≈ 100 µM) | 50 µg/mL (≈ 100 µM) | 50 µg/mL (≈ 100 µM) | > 100 µg/mL | 50 µg/mL (≈ 100 µM) | 100 µg/mL (≈ 200 µM)
10 | Oc1c(Br)cc(Cc2cc(Br)c(O)c(Br)c2)cc1Br | > 100 µg/mL | > 100 µg/mL | > 100 µg/mL | > 100 µg/mL | > 100 µg/mL | > 100 µg/mL | > 100 µg/mL | > 100 µg/mL | > 100 µg/mL | > 100 µg/mL
11 | COCc1cc(O)c(O)c(Br)c1Br | 100 µg/mL (≈ 321 µM) | > 100 µg/mL | > 100 µg/mL | > 100 µg/mL | > 100 µg/mL | 12.5 µg/mL (≈ 40.1 µM) | 12.5 µg/mL (≈ 40.1 µM) | > 100 µg/mL | > 100 µg/mL | > 100 µg/mL
12 | Oc1ccc(Cc2cc(Br)c(O)c(Br)c2)cc1Br | > 100 µg/mL | > 100 µg/mL | 6.25 µg/mL (≈ 14.3 µM) | 6.25 µg/mL (≈ 14.3 µM) | 6.25 µg/mL (≈ 14.3 µM) | > 100 µg/mL | > 100 µg/mL | > 100 µg/mL | 12.5 µg/mL (≈ 28.6 µM) | 6.25 µg/mL (≈ 14.3 µM)
13 | Oc1ccccc1Cc1cc(Br)ccc1O | > 100 µg/mL | > 100 µg/mL | 25 µg/mL (≈ 89.6 µM) | 25 µg/mL (≈ 89.6 µM) | 25 µg/mL (≈ 89.6 µM) | > 100 µg/mL | > 100 µg/mL | > 100 µg/mL | 25 µg/mL (≈ 89.6 µM) | 25 µg/mL (≈ 89.6 µM)
14 | NCCc1cc(Br)c(O)c(Br)c1 | 100 µg/mL (≈ 339 µM) | > 100 µg/mL | > 100 µg/mL | > 100 µg/mL | > 100 µg/mL | > 100 µg/mL | > 100 µg/mL | > 100 µg/mL | 100 µg/mL (≈ 339 µM) | > 100 µg/mL
15 | C[C@@H]1[C@H](O)[C@@H](C)/C=C/C=C/C=C/C=C/C=C/C=C/C=C/[C@H](O[C@@H]2O[C@H](C)[C@@H](O)[C@H](N)[C@@H]2O)C[C@@H]2O[C@](O)(C[C@@H](O)C[C@@H](O)[C@H](O)CC[C@@H](O)C[C@@H](O)CC(=O)O[C@H]1C)C[C@H](O)[C@H]2C(=O)O [AMPHOTERICIN B] | 6.25 µg/mL (≈ 6.76 µM) | – | – | – | – | 3.12 µg/mL (≈ 3.38 µM) | 3.12 µg/mL (≈ 3.38 µM) | 3.12 µg/mL (≈ 3.38 µM) | – | –
16 | CC1(C)S[C@@H]2[C@H](NC(=O)[C@H](N)c3ccccc3)C(=O)N2[C@H]1C(=O)O [AMPICILLIN] | – | 12.5 µg/mL (≈ 35.8 µM) | 3.12 µg/mL (≈ 8.93 µM) | 1.56 µg/mL (≈ 4.46 µM) | 1.56 µg/mL (≈ 4.46 µM) | – | – | – | 1.56 µg/mL (≈ 4.46 µM) | 3.12 µg/mL (≈ 8.93 µM)
17 | OCc1cc(O)c(O)c(Br)c1Br [LANOSOL] | > 100 µg/mL | > 100 µg/mL | > 100 µg/mL | > 100 µg/mL | > 100 µg/mL | 50 µg/mL (≈ 168 µM) | 50 µg/mL (≈ 168 µM) | > 100 µg/mL | > 100 µg/mL | > 100 µg/mL
